Activity calls are given as the source filed them. The rule behind the calls is not given here.
Tests used:
Mus musculus [1] = experiment: Anticonvulsant activity in CF1 albino mouse assessed as protection against scMet-induced seizures at 30 mg/kg, ip after 0.5 hrs; assay type: functional, organism-based; parameters: dose 30 mg/kg
In short: (§1)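 Adult male CF no. 1 albino mice (18-25 g) dosed intraperitoneally with compound suspended in 0.5% methylcellulose (0.01 mL/g). Convulsant challenge given subcutaneously as a 0.85% pentylenetetrazol solution in 0.9% saline. Read-out is animals protected over animals tested, with neurotoxicity scored in parallel.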

Mus musculus [2] = experiment: Anticonvulsant activity in CF1 albino mouse assessed as protection against scMet-induced seizures at 100 mg/kg, ip after 0.5 hrs; assay type: functional, organism-based; parameters: dose 100 mg/kg; in short: as §1
Mus musculus [3] = experiment: Anticonvulsant activity in CF1 albino mouse assessed as protection against scMet-induced seizures at 30 mg/kg, ip after 4 hrs; assay type: functional, organism-based; parameters: dose 30 mg/kg; in short: as §1
Mus musculus [4] = experiment: Anticonvulsant activity in CF1 albino mouse assessed as protection against scMet-induced seizures at 100 mg/kg, ip after 4 hrs; assay type: functional, organism-based; parameters: dose 100 mg/kg; in short: as §1
Mus musculus [5] = experiment: Neurotoxicity in CF1 albino mouse at 30 mg/kg, ip after 0.5 hrs; assay type: toxicity, organism-based; parameters: dose 30 mg/kg, route intraperitoneal; settings: in vivo
In short: (§2)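 Male CF no. 1 albino mice (18-25 g) received a single ip dose as a suspension in 0.5% methylcellulose. The read-out was the number of animals showing neurotoxicity (minimal motor impairment) over the number tested.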

Rattus norvegicus [6] = experiment: Anticonvulsant activity in albino Sprague-Dawley rat assessed as protection against maximal electroshock-induced seizures at 50 mg/kg, po after 4 hrs; assay type: functional, organism-based; parameters: dose 50 mg/kg
In short: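 Adult male Sprague-Dawley albino rats (100-150 g) dosed orally with compound suspended in 0.5% methylcellulose (0.04 mL per 10 g). Maximal electroshock challenge at the stated time. Protection is scored in 25% steps as the fraction of animals protected, with neurotoxicity recorded in parallel.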

Rattus norvegicus [7] = experiment: Anticonvulsant activity in albino Sprague-Dawley rat assessed as protection against scMet-induced seizures at 50 mg/kg, po after 30 mins; assay type: functional
In short: (§3)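 Male Sprague-Dawley albino rats (100-150 g) were given the compound orally as a suspension in 0.5% methylcellulose. Seizures were induced by subcutaneous pentylenetetrazol, dissolved in 0.9% saline as a 2.82% solution. The read-out was animals protected over animals tested.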

Rattus norvegicus [8] = experiment: Anticonvulsant activity in albino Sprague-Dawley rat assessed as protection against scMet-induced seizures at 50 mg/kg, po after 1 hr; assay type: functional; in short: as §3
Mus musculus [9] = experiment: Anticonvulsant activity in CF1 albino mouse assessed as protection against maximal electroshock-induced seizures at 60 mg/kg, ip; assay type: functional, organism-based; parameters: dose 60 mg/kg
In short: (§4)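 Adult male CF no. 1 albino mice (18-25 g). Test compound suspended in 0.5% methylcellulose and given intraperitoneally at 0.01 mL/g body weight. Maximal electroshock challenge at the stated time. Read-out is the number of animals protected over the number tested; neurotoxicity is scored in parallel.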

Mus musculus [10] = experiment: Neurotoxicity in CF1 albino mouse assessed as minimal motor impairment at 150 mg/kg, ip; assay type: toxicity, organism-based; parameters: dose 150 mg/kg, route intraperitoneal; settings: in vivo; in short: as §2
Mus musculus [11] = experiment: Anticonvulsant activity in CF1 albino mouse assessed as protection against 32 mA-current-induced seizure at 130 mg/kg, ip by 6Hz psychomotor seizure test; assay type: functional, organism-based; parameters: dose 130 mg/kg
In short: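 6 Hz psychomotor seizure test in male CF no. 1 mice, with compound given ip as a 0.5% methylcellulose suspension. Groups of 8 animals per dose. The 32 mA test used 25, 70 and 130 mg/kg; the 44 mA test used 25, 50, 75 and 100 mg/kg. ED50 and 95% confidence interval were obtained by probit analysis.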

Rattus norvegicus [12] = experiment: Anticonvulsant activity in po dosed albino Sprague-Dawley rat assessed as protection against maximal electroshock-induced seizures; assay type: functional
Mus musculus [13] = experiment: Anticonvulsant activity in ip dosed CF1 albino mouse assessed as protection against 32 mA current-induced seizure by 6Hz psychomotor seizure test; assay type: functional
In short: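 In the 6 Hz psychomotor seizure test, male CF no. 1 albino mice (18-25 g) received the compound ip in 0.5% methylcellulose. Stimulation was at 32 or 44 mA. Doses were varied to give 3-4 points between 0% and 100% protection, and ED50 with 95% confidence interval came from probit analysis.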

Mus musculus [14] = organism: Mus musculus; experiment: Protective index, ratio of TD50 for CF1 albino mouse to ED50 for 32 mA current-induced CF1 albino mouse seizure model; assay type: functional
In short: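 Protective index is the mouse TD50 (minimal motor impairment) divided by the 6 Hz test ED50 at 32 or 44 mA. Male CF no. 1 mice were dosed ip in 0.5% methylcellulose, and values came from probit analysis.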

Rattus norvegicus [15] = experiment: Anticonvulsant activity in albino Sprague-Dawley rat assessed as protection against scMet-induced seizures at 25 mg/kg, po; assay type: functional, organism-based; parameters: dose 25 mg/kg
In short: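 Oral dosing of male Sprague-Dawley rats (100-150 g) with compound in 0.5% methylcellulose. Convulsant challenge given subcutaneously as a 2.82% pentylenetetrazol solution in 0.9% saline. Groups of about 8 rats per dose. For quantitation, doses spanning 0% to 100% protection were fitted by probit analysis to give ED50 with 95% confidence interval.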

Rattus norvegicus [16] = experiment: Anticonvulsant activity in ip dosed albino Sprague-Dawley rat assessed as protection against pilocarpine-induced status epilepticus; assay type: functional
In short: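 Rat pilocarpine-induced status model: drug was given either at the first stage III seizure (time 0) or 30 min after status induction, […]. Seizure severity was scored on the Racine scale as protection or no protection. Time 0 used 12, 25, 50 and 100 mg/kg with 8 rats per dose. The 30 min arm used 50, 75 and 100 mg/kg with 7, 6 and 7 rats. ED50 was calculated.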

Mus musculus [17] = experiment: Teratogenic effect in SWV mouse assessed as resorptions at 336 mg/kg, ip administered on morning of day 8 of gestation; assay type: toxicity, organism-based; parameters: dose 336 mg/kg, route intraperitoneal; settings: in vivo
In short: (§5)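 Inbred SWV mouse strain highly susceptible to VPA-induced neural tube defects. Each dam received a single ip injection on gestation day 8.5, dosed within 1.8-4.2 mmol/kg, against a control of 25% aqueous Cremophor EL. Groups were compared with the control, and with the matched VPA sodium-salt dose, by Fisher's exact test (p < 0.05).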

Mus musculus [18] = experiment: Teratogenic effect in SWV mouse assessed as live fetuses at 502 mg/kg, ip administered on morning of day 8 of gestation; assay type: toxicity, organism-based; parameters: dose 502 mg/kg, route intraperitoneal; settings: in vivo
Mus musculus [19] = experiment: Teratogenic effect in SWV mouse assessed as number of dead fetuses at 336 mg/kg, ip administered on morning of day 8 of gestation; assay type: toxicity, organism-based; parameters: dose 336 mg/kg, route intraperitoneal; settings: in vivo; in short: as §5
Mus musculus [20] = experiment: Anticonvulsant activity in CF1 albino mouse assessed as protection against maximal electroshock-induced seizures at 30 mg/kg, ip after 0.5 hrs; assay type: functional, organism-based; parameters: dose 30 mg/kg; in short: as §4
Mus musculus [21] = experiment: Anticonvulsant activity in CF1 albino mouse assessed as protection against maximal electroshock-induced seizures at 300 mg/kg, ip after 0.5 hrs; assay type: functional, organism-based; parameters: dose 300 mg/kg; in short: as §4

CC1(C)C(C)(C)C1(F)C(N)=O
Activity (Mus musculus [1]): Non-toxic | Activity (Mus musculus [2]): Toxic | Activity (Mus musculus [3]): Non-toxic | Activity (Mus musculus [4]): Non-toxic | Activity (Mus musculus [5]): Non-toxic | Activity (Rattus norvegicus [6]): inactive | Activity (Rattus norvegicus [7]): 75% | Activity (Rattus norvegicus [8]): 75% | Activity (Mus musculus [9]): inactive | Activity (Mus musculus [10]): Toxic | Activity (Mus musculus [11]): Active | ED50 (Rattus norvegicus [12]): > 100 mg/kg | ED50 (Mus musculus [13]): 57 mg/kg | PI (Mus musculus [14]): 2.1 | Activity (Rattus norvegicus [15]): Active | ED50 (Rattus norvegicus [16]): 23 mg/kg | Activity (Mus musculus [17]): 9.8% | Activity (Mus musculus [18]): 73.2% | Activity (Mus musculus [19]): 0 | Activity (Mus musculus [20]): Non-toxic | Activity (Mus musculus [21]): Toxic
